From ChEMBL document CHEMBL1177686, “Constrained peptidomimetics as antiplasmodial falcipain-2 inhibitors” (Bioorg Med Chem, 2010) come the findings set out here.

A word on the Ki: it is the dissociation constant of the complex between target and ligand, obtained from inhibition or displacement. In general, IC50 refers to the concentration that gives 50% inhibition.

The nature of test [1]: Selectivity ratio of Ki for Plasmodium falciparum recombinant falcipain-2 to Ki for Trypanosoma brucei rhodesiense rhodesain.
In a further test the test system is Plasmodium falciparum. The test is described as follows: Antiplasmodial activity against Plasmodium falciparum FCBR infected in human erythrocytes assessed as parasite viability. Conditions: FCBR/Columbia. In kind it is functional, organism-based. An outline of the steps: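 P. falciparum FCBR kept in human A Rh+ erythrocytes, RPMI 1640 with 25 mM HEPES, 20 mM bicarbonate, 0.5% AlbuMAX I, 2.5% hematocrit, 37 °C, 94% N2/1% O2/5% CO2. Early-stage parasites plated at 1% parasitemia with compound (DMSO stock diluted 10-fold in 50% ethanol), 100-0.0488 µM, quadruplicates. Ethanol-only negative and 2 µM chloroquine positive controls. Viability assayed by a published method.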

The next test has as its target T1, Falcipain 2 (Plasmodium falciparum, UniProt Q9N6S8).
T1 sequence (Q9N6S8 whole entry): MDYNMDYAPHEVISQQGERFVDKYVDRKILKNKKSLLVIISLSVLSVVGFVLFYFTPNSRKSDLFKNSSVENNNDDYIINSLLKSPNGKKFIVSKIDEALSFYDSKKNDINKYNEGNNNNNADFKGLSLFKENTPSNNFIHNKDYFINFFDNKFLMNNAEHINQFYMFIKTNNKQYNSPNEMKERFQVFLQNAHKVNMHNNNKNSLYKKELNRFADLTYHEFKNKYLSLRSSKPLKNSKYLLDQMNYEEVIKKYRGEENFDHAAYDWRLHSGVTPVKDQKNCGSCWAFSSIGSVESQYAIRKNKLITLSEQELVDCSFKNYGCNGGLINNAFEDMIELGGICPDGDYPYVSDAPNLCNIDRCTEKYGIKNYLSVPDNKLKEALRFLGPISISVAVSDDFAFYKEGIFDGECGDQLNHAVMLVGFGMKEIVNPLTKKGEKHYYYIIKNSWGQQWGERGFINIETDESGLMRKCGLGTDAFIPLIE
The test is described as follows: Inhibition of Plasmodium falciparum recombinant falcipain-2 after 10 min.

Another test has as its target Cathepsin B (Homo sapiens, UniProt P07858). Nature of the test: Inhibition of human cathepsin B.
Test [2] addresses T2, Procathepsin L (Homo sapiens, UniProt P07711). Nature of the test: Inhibition of human cathepsin L. An outline of the steps:
(§1)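 Cathepsin L assay on Cbz-Phe-Arg-AMC 5 µM. […] Second-order constant k2nd taken as kinac/Ki.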
Target sequence in this assay (P07711 whole entry): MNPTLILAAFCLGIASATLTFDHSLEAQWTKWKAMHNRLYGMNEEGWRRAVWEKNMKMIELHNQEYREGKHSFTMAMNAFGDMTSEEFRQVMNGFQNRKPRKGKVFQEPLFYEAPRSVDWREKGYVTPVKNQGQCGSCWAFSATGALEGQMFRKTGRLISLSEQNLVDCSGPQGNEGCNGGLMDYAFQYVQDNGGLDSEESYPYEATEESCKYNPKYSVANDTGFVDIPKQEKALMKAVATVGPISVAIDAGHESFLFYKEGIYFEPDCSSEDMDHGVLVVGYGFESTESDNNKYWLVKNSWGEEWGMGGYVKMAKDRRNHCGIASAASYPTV

The target in the next test is Rhodesain (Trypanosoma brucei rhodesiense, UniProt Q95PM0). Nature of the test: Inhibition of Trypanosoma brucei rhodesiense rhodesain after 10 mins. An outline of the steps:
(§2)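 Rhodesain with Cbz-Phe-Arg-AMC 10 µM in 100 mM sodium acetate pH 5.5, 10 mM DTT. Fluorescence (ex 365/em 460 nm) read continuously for 10 min at increasing inhibitor levels, duplicate runs. Kiapp and kinac from hyperbolic kobs fit, corrected to Ki using Km 0.9 µM. k2nd as kinac/Ki, or from kobs/[I] when linear. Dixon plot if time-independent.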

In test [3] the target is T3, Falcipain 2 (Plasmodium falciparum) (UniProt Q9N6S8).
T3 sequence (whole entry): T1 sequence (Q9N6S8 whole entry)
The test is described as follows: Ratio of Kinact to Ki for Plasmodium falciparum recombinant falcipain-2 after 10 min.

Test [4] concerns the target Rhodesain (Trypanosoma brucei rhodesiense) (UniProt Q95PM0). Nature of the test: Ratio of Kinact to Ki for Trypanosoma brucei rhodesiense rhodesain after 10 mins. An outline of the steps: as §2
Test [5] deals with T2, Procathepsin L. Nature of the test: Ratio of Kinact to Ki for human cathepsin L. An outline of the steps:
as §1
Target sequence in this assay (P07711 114-333 limits assumed): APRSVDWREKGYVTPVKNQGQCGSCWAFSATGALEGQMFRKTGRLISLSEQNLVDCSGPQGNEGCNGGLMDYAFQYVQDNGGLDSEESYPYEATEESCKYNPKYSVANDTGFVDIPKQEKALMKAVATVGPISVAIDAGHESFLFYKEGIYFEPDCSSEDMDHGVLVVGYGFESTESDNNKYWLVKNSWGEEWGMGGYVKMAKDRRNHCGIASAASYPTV

SMILES strings stand for the structures.

Chain of Rhodesain (Q95PM0 whole entry): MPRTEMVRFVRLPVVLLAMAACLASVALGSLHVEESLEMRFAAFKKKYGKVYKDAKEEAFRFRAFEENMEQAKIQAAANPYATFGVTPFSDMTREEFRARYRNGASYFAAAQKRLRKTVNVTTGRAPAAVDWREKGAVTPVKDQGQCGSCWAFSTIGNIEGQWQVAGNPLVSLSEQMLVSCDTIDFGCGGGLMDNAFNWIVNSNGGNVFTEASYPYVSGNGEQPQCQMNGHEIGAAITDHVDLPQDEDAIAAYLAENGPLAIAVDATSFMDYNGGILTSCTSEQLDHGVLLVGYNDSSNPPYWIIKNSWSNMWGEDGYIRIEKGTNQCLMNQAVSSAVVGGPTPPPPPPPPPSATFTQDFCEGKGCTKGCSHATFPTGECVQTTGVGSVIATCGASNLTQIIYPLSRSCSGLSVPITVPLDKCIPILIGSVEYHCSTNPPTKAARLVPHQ
Chain of Rhodesain (Trypanosoma brucei rhodesiense) (Q95PM0 1-450): as the sequence (Q95PM0 whole entry) above

Turning to `COC(=O)/C=C/CNC(=O)CN1C(=O)[C@@H](COC(=O)NC2CCCCC2)N=C(c2ccccc2)c2ccccc21`, the Ratio Ki in test [1] came out at 5. Moreover, the Activity entry in the test with Plasmodium falciparum is “Dose-dependent effect”. Further, the Ki on Falcipain 2 was determined as 89 µM; on Cathepsin B it was 12.4 µM; at Procathepsin L [2], 76.5 µM.
Turning to `COC(=O)/C=C/[C@H](CC(C)C)NC(=O)CN1C(=O)[C@@H](COC(=O)Nc2ccc(Cl)cc2C(F)(F)F)N=C(c2ccccc2)c2ccccc21`, the Ki on Rhodesain was 0.87 µM; on Falcipain 2, 2.22 µM; on Cathepsin B, 39.1 µM; on Procathepsin L [2] it was greater than 150 µM. For the same compound, in test [1], the Ratio Ki was determined as 5. Further, the Ratio was 18000 in test [3] and 36000 in [4]. Besides, in the test on Plasmodium falciparum, the IC50 is 26.9 µM.
With `COC(=O)/C=C/CNC(=O)CN1C(=O)[C@@H](COC(=O)Nc2ccc(Cl)cc2C(F)(F)F)N=C(c2ccc(Br)cc2)c2ccccc21`, the Ki was 0.47 µM at Rhodesain, 1.56 µM on Falcipain 2, greater than 150 µM at Cathepsin B and greater than 150 µM at Procathepsin L [2]. Also, the Ratio Ki in test [1] was found to be 5. Moreover, the Ratio in test [3] worked out at 24500; in [4], 46000. In addition, in the test with Plasmodium falciparum, the half-maximal inhibitory concentration (IC50) was 6.33 µM.
Turning to `CCCCNC(=O)OC[C@H]1N=C(c2ccccc2)c2ccccc2N(CC(=O)NC/C=C/C(=O)OC)C1=O`, in test [1], the Ratio Ki was 5. Further, the Activity entry in the test on Plasmodium falciparum was “Dose-dependent effect”. For the same compound, the Ratio at Procathepsin L [5] was 9400. Also, the Ki is greater than 100 µM at Falcipain 2, 20.4 µM at Cathepsin B and 2.7 µM on Procathepsin L [2].
`COC(=O)/C=C/CNC(=O)CN1C(=O)[C@@H](COC(=O)Nc2ccc(OC)cc2)N=C(c2ccccc2)c2ccccc21`: the inhibition constant Ki on Rhodesain was determined as 4.3 µM; at Falcipain 2 it was 15.1 µM; on Cathepsin B, 2.23 µM; on Procathepsin L [2] it was 12 µM. Moreover, the Ratio Ki in test [1] is 5. For the same compound, the IC50 in the test on Plasmodium falciparum came to 33.1 µM. The Ratio on Procathepsin L [5] stood at 12500.
For the compound `C=CCNC(=O)CN1C(=O)[C@@H](CO)N=C(c2ccccc2)c2ccccc21`, in test [1], the Ratio Ki was found to be 5. Also, in the test on Plasmodium falciparum, the Activity result was “Dose-dependent effect”.
As to `COC(=O)/C=C/CNC(=O)CN1C(=O)[C@@H](COC(=O)Nc2cccc3ccccc23)N=C(c2ccccc2)c2ccccc21`, the Ki on Rhodesain stood at 0.93 µM; at Falcipain 2, 3.48 µM; at Cathepsin B, 25 µM; on Procathepsin L [2], 12.2 µM. Moreover, the Ratio Ki in test [1] was 5. Moreover, in the test on Plasmodium falciparum, the IC50 stood at 17.6 µM. Moreover, the Ratio on Procathepsin L [5] was determined as 6400.
With `COC(=O)/C=C/CNC(=O)CN1C(=O)[C@@H](COC(=O)Nc2ccc(Cl)cc2C(F)(F)F)N=C(c2ccc(OC)cc2)c2ccccc21`, the Ratio Ki in test [1] worked out at 5. Also, the results for the Ki at Falcipain 2, at Cathepsin B and at Procathepsin L [2] were greater than 100 µM, 10.9 µM and 59.9 µM, respectively.
For the compound `COC(=O)/C=C/CNC(=O)CN1C(=O)[C@@H](COC(=O)NC23CC4CC(CC(C4)C2)C3)N=C(c2ccccc2)c2ccccc21`, the Ki at Rhodesain was found to be 0.0026 µM; on Falcipain 2 it was 0.014 µM; on Cathepsin B, 13.7 µM; on Procathepsin L [2], 65 µM. Also, the Ratio Ki in test [1] came out at 5. Further, the Ratio in test [3] stood at 1.16e+06; on Procathepsin L [5] it was 550; in test [4], 4.62e+06. The IC50 in the test with Plasmodium falciparum is 10.7 µM.
`CC(C)C[C@H](NC(=O)[C@H]1O[C@@H]1C(=O)O)C(=O)NCCCCN=C(N)N`: in [3], the Ratio worked out at 1.59e+06.
With `COC(=O)/C=C/CNC(=O)CN1C(=O)[C@@H](COC(=O)Nc2ccc(Cl)cc2C(F)(F)F)N=C(c2ccccc2)c2cc(Cl)ccc21`, the inhibition constant (Ki) turned out to be 0.087 µM on Rhodesain, 0.46 µM at Falcipain 2, 6.1 µM at Cathepsin B and 29.8 µM at Procathepsin L [2]. Besides, in test [1], the Ratio Ki came to 5. For the same compound, the Ratio in test [3] came to 76000; in test [4], 220000. Besides, in the test with Plasmodium falciparum, the IC50 turned out to be 28.9 µM.
For the compound `COC(=O)/C=C/CNC(=O)CN1C(=O)[C@@H](COC(=O)Nc2ccc(Cl)cc2C(F)(F)F)N=C(c2ccccc2)c2ccccc21`, the Ki is 0.81 µM on Rhodesain and 0.017 µM on Falcipain 2. In addition, in test [1], the Ratio Ki stood at 5. Also, the Ratio in [3] came out at 3.57e+06; in [4] it was 34600.
